High-throughput results deposited in PubChem BioAssay by Broad Institute.
Rows were chosen to be rich in hits. Some 2.2% of all compounds tested hit in one or more screens of this group.
E-sel inducer: E-selectin induction on HUVECs | hit rate 0.37% among 260,000 | activation, % at 7.58 µM | AID 686992 | P16581 | HUVEC E-selectin immunofluorescence imaging; normalized: neutral wells 0, TNF-alpha wells 100;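 active means mean E-selectin-positive cell signal at least 10% of the positive control, reached in at least 60% of replicates, without over 20% cell loss; inconclusive means no rule given, readout overlaps actives, possibly toxicity-flagged; inactive means the rest, including those meeting only one limit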
Target sequence (P16581 whole entry, looked up): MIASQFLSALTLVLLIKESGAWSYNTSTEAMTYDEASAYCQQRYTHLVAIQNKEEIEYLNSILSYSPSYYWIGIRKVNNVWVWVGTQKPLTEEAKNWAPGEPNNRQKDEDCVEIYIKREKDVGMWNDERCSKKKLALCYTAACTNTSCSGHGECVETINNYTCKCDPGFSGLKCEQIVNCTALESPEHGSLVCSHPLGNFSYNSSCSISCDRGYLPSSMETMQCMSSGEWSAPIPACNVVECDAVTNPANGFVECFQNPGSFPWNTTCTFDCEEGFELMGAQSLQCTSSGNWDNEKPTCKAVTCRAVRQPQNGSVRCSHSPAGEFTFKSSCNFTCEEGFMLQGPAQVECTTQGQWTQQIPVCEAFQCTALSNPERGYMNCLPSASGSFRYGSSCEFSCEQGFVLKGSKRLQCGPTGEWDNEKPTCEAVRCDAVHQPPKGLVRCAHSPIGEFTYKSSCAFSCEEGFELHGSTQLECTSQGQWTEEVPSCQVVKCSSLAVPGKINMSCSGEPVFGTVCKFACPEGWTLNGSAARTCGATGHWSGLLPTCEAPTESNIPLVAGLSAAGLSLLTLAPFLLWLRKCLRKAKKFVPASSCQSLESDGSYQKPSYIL
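Material: HUVEC primary endothelial cells; Amount: 3,000 cells per well; Dosing: single concentration; Medium: EGM-2 growth medium on 0.1% gelatin-coated wells; Read-out basis: percent E-selectin-positive cells; Signal: immunofluorescence imaging; Control set: TNF-alpha, DMSO.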
DENV2 CPE: DENV2-induced cell death inhibition; CPE inhibition, % at 9.99 µM; hit rate 1.7% among 350,000; DENV2-infected cells, cytopathic effect rescue, plate reader; in the data active means CPE inhibition above about 20%, passing the limit was not always enough; inconclusive means no clear call, values can overlap the other calls; tested in BHK-21 cells;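 further: 0% = median of neutral control wells and 100% = median of positive control wells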
C2C12 statin: suppression of simvastatin myotoxicity; AID 602340; rescue of ATP level, % at 7.49 µM; C2C12 myotubes + simvastatin, ATP luminescence, 48 h; scaled: DMSO 0, geranylgeraniol control 100; hit rate 0.78% among 330,000;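 active means mean ATP rescue above about 67%, or every replicate alone reaching that limit, limit read from the data, passing the limit was not always enough; inconclusive means no clear call, values can overlap the other calls; inactive means mean under the limit and some replicate under it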;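 further: myotubes were challenged with 10 µM simvastatin during compound exposure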
* marks the source's active call; other numbers are inactive results; u = inconclusive; x = not tested or not shown.

SMILES | E-sel inducer | DENV2 CPE | C2C12 statin
CCC(=O)N1[C@H](CO)[C@@H](c2ccccc2)[C@@H]1CNC(=O)CN1CCOCC1 | 0 | 18 | 7
CCCNC(=O)Nc1ccc2c(c1)C(=O)N(C)[C@H]1CC[C@@H](CC(=O)NCC3CCCCC3)O[C@H]1CO2 | 0 | -9 | -18
COCC(=O)N1CCCCN2[C@H](C1)[C@H](c1ccc(-c3ccc(C)cc3)cc1)[C@@H]2CO | 1 | 5 | 8
O=C(N[C@H]1CC[C@H](CCn2cc(-c3ccccn3)nn2)O[C@@H]1CO)c1ccccc1 | -1 | -3 | -3
C[C@H](O)C#Cc1cnc2c(c1)C(=O)N([C@@H](C)CO)C[C@H](C)[C@H](CN(C)CC1CCOCC1)O2 | 0 | -1 | 3
Cc1cccc(NC(=O)CCCN2C(=O)C(c3ccccc3)Oc3cccnc32)c1C (centres undefined) | 57* | u | 9
O=C(C[C@H]1CC[C@@H]2[C@H](COC[C@@H](O)CN2C(=O)c2ccccc2F)O1)N1CCCCC1 | 0 | -5 | 1
CC(C)(C)OC(=O)N1CCC(NC(=O)c2nc[nH]c2C(=O)NCc2ccccc2)CC1 | 2 | 34* | -33
CC(/C=C\c1ccccc1)=C/C(=O)O | 0 | 2 | x
Cc1cc2nc(NCCCO)n(CC(=O)c3cc(C(C)(C)C)c(O)c(C(C)(C)C)c3)c2cc1C | 0 | 32* | -15
C/C=C/c1cnc2c(c1)C(=O)N([C@@H](C)CO)C[C@H](C)[C@H](CN(C)Cc1cncnc1)O2 | 0 | 37* | -2
COc1cc(NC(C)=O)c2ncccc2c1Br | 1 | 89* | 2
CC(C)NC(=O)N(C)C[C@H]1Oc2c(cccc2N(C)C)C(=O)N([C@@H](C)CO)C[C@H]1C | 2 | 22* | 21
O=S(=O)(c1ccccc1)N1CC[C@H]2[C@H](CO)Nc3ccc(C#Cc4cccc(F)c4)cc3[C@H]21 | 0 | 30* | x
CCN(C[C@H]1N[C@H](CO)[C@@H]1c1ccccc1)C(=O)c1ccncc1 | 0 | x | 4
O=C(C1CCOCC1)N1CC[C@@H]2[C@H](CO)Nc3ccc(-c4ccc(F)cc4)cc3[C@@H]21 | 0 | 0 | -23
CCN1[C@@H]2c3ccc(-c4cccc(F)c4)c(=O)n3C[C@@H]2[C@@H](CO)[C@@H]1C(=O)NCCCN(C)C | 0 | 1 | x
CC(C)(C)OC(=O)NCc1ccc(CNC(=O)c2nc[nH]c2C(=O)N2CCc3ccccc3C2)cc1 | 0 | 60* | 6
O=C1NC2(CCCCCC2)Cc2ccccc21 | x | -5 | 12
COCCN(C[C@H]1[C@H](c2ccccc2)[C@@H](CO)N1C(C)=O)C(=O)c1ccccc1 | 0 | 6 | 11
CC(C)NC(=O)N[C@@H]1CC[C@H](CC(=O)N2CCCCC2)O[C@@H]1CO | 0 | 9 | -4
c1ccc(-c2ccccc2OCCOCCN2CCOCC2)cc1 | 0 | -4 | 7
CCCC#Cc1cnc2c(c1)C(=O)N([C@@H](C)CO)C[C@@H](C)[C@H](CN(C)C(=O)c1ccc3c(c1)OCO3)O2 | 0 | 83* | 23
O=C(NCC(=O)N(Cc1ccccc1)C(C(=O)NC1CCCC1)c1cccnc1)c1ccco1 (centres undefined) | x | x | 10
O=C(C[C@H]1C[C@@H]2c3cc(NC(=O)c4cccnc4)ccc3O[C@@H]2[C@H](CO)O1)NCc1cccc(F)c1 | 0 | -7 | 4
SMILES | E-sel inducer | DENV2 CPE | C2C12 statin
COc1ccc(S(=O)(=O)N(C)C[C@H]2OCCCC[C@H](C)Oc3ccc(NC(=O)c4ccncc4)cc3C(=O)N([C@H](C)CO)C[C@@H]2C)cc1 | 0 | -5 | x
COc1ccc(S(=O)(=O)Nc2cccc3c2O[C@H](CN(C)Cc2ccc(Cl)c(Cl)c2)[C@H](C)CN([C@@H](C)CO)C3=O)cc1 | 0 | x | x
Fc1ccc(C(c2nnnn2C2CCCC2)N2CCN(Cc3ccccc3)CC2)cc1 (centres undefined) | x | x | 137*
O=C(CC(=O)NCc1cccnc1)NCc1cccnc1 | x | x | 111*
N#C[C@H]1[C@H](c2ccc(-c3cccnc3)cc2)[C@@H](CO)N1C(=O)C1CC1 | 0 | -6 | 8
O=C(C[C@H]1CC[C@H]2[C@@H](COC[C@H](O)CN2S(=O)(=O)c2ccc(F)cc2)O1)NCc1ccc(Cl)c(Cl)c1 | 1 | -9 | -10
O=C(O)c1ccc(O)cc1O | x | 67* | -1
COc1ccccc1-c1ccc2n(c1=O)C[C@H]1[C@H](CO)[C@@H](C(=O)NCC3CC3)N(S(C)(=O)=O)[C@@H]21 | 0 | 4 | 16
Cc1ccsc1C(=O)OCC(=O)N(C)c1c(N)n(Cc2ccccc2)c(=O)[nH]c1=O | 0 | -3 | -3
O=C(O)C(c1ccccc1)N1C(=O)c2ccccc2C1=O (centres undefined) | x | 0 | 6
CCN1C(=NCCc2c[nH]c3ccccc23)N[C@@H](c2ccccc2)[C@H](C(=O)OC)[C@H]1C | 0 | 27* | 0
O=C1COCCOCCOCC(=O)NCCN1 | x | 8 | 3
C[C@@H]1CCCCO[C@H](CN(C)C(=O)C2CCCCC2)[C@@H](C)CN([C@H](C)CO)C(=O)c2cc(NS(=O)(=O)c3ccc(Cl)cc3)ccc2O1 | 0 | 3 | x
C[C@@H]1CCCCO[C@H](CN(C)S(=O)(=O)c2ccccc2)[C@@H](C)CN([C@H](C)CO)C(=O)c2cc(N(C)C)ccc2O1 | 0 | 11 | 7
Oc1[nH]c2ccccc2c1C=Nc1ccc2c(c1)OCO2 | x | x | 118*
COc1ccc2c3c([nH]c2c1)[C@H](CO)N(C(=O)Cc1ccccc1)CC31CCN(C(=O)Nc2ccccc2F)CC1 | 1 | -5 | x
C/C(Cl)=C\Cn1c(O)c(N=NC(N)=S)c2ccccc21 | 1 | -2 | x
COc1ccc(S(=O)(=O)Nc2cccc3c2O[C@@H](CN(C)Cc2ccncc2)[C@H](C)CN([C@@H](C)CO)C3=O)cc1 | 0 | u | 3
